# Measured values: ChEMBL document CHEMBL1122273, “5-sulfamoylorthanilic acids, a sulfonamide series with salidiuretic activity” (J Med Chem, 1983)
# Calls of active or inactive are those of the source. The rule behind the calls is not given here.
# Assays:
# Canis familiaris [1] = experiment: Salidiuretic activity on the basis of the 1.56 mg/Kg perorally in dog assay; compound is found to be highly active.; assay type: functional, organism-based; details: Canis lupus familiaris; Urine
# Rattus norvegicus [2] = experiment: Salidiuretic activity on the basis of the 50 mg/kg perorally in rat assay; compound is found to be highly active.; details: Urine
# Canis familiaris [3] = experiment: Salidiuretic activity on the basis of the 1.56 mg/Kg perorally dog assay; compound was found to be highly active; assay type: functional, organism-based; details: Canis lupus familiaris; Urine
# Rattus norvegicus [4] = experiment: Salidiuretic activity on the basis of the 50 mg/kg perorally rat assay; compound was found to be highly active; assay type: functional, organism-based; set-up: dose 50 mg/kg; details: Urine
# Canis familiaris [5] = experiment: Sailuric activity in the dog measured as concentration of Cl - in urinary excretion (2 animals/dose) at (dose 1.56 mg/Kg, po); assay type: functional, Canis lupus familiaris, Urine
# How it was run: (§1)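 Male beagles trained to the procedures, food withdrawn 24 h before, tap water ad libitum. Bladder emptied by catheter, then 20 mL/kg tap water by stomach tube, plus 4 mL/kg orally at each hourly catheterization up to 8 h. The first 2 h of urine served as control. Compound given orally after the second catheterization. Urine from 1–6 h post-dose pooled; Na⁺ and K⁺ by flame photometry, Cl⁻ argentometrically, in mequiv/kg.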
# Canis familiaris [6] = experiment: Sailuric activity in the dog measured as concentration of K+ in urinary excretion (2 animals/dose) at (dose 1.56 mg/Kg, po); assay type: functional, Canis lupus familiaris, Urine; how it was run: as §1
# Rattus norvegicus [7] = species on record: Rattus norvegicus; experiment: Saluretic activity in the rat measured as concentration of K+ in urine; assay type: functional
# How it was run: (§2)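 Rats deprived of food 24 h, water ad libitum, dosed 50 mg/kg by stomach tube as suspension in 2% starch, no extra water load. Groups of three in diuresis funnels; urine over first 5 h collected. Na⁺ and K⁺ by flame photometry, Cl⁻ argentometrically; expressed as mequiv/kg.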
# Rattus norvegicus [8] = species on record: Rattus norvegicus; experiment: Diuretic activity in the rats, determined by a modified Lipschitz test; assay type: functional, Urine
# How it was run: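 Modified Lipschitz test: rats deprived of water 24 h, grouped in threes of similar weight in diuresis funnels. Oral dose of 50 mg/kg, suspended in 2% starch solution, by stomach tube.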
# Canis familiaris [9] = experiment: Diuretic activity in the dog (2 animals/dose) at (dose 1.56 mg/Kg), when administered perorally; assay type: functional, Canis lupus familiaris, Urine
# How it was run: (§3)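 Trained male beagles, fasted 24 h with tap water ad libitum. Bladder emptied by catheter, then 20 mL/kg tap water by stomach tube, with 4 mL/kg water at each hourly catheterization up to 8 h. The first 2 h of urine served as control. Oral dosing came after the second catheterization, and 1–6 h urine was pooled. Na⁺ and K⁺ were measured by flame photometry, Cl⁻ argentometrically, in mequiv/kg.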
# Rattus norvegicus [10] = experiment: Salidiuretic activity on the basis of the 50 mg/kg po rat assay; Compound is found to be modetately active; assay type: functional, organism-based; set-up: dose 50 mg/kg; details: Urine
# Rattus norvegicus [11] = species on record: Rattus norvegicus; experiment: Saluretic activity in the rat measured as concentration of chloride in urine; assay type: functional; how it was run: as §2
# Canis familiaris [12] = experiment: Salidiuretic activity on the basis of the 1.56 mg/Kg po dog assay; compound is found to be active; assay type: functional, organism-based; details: Canis lupus familiaris; Urine
# [13] = It is the ratio, measured as saluretic activity in the dog as concentration of Na+ in urinary excretion (dose 1.56 mg/Kg, perorally) to that of K; assay type: functional, Urine; how it was run: as §3
# Canis familiaris [14] = experiment: Saluretic activity in the dog measured as concentration of Na+ in urinary excretion (2 animals/dose) at (dose 1.56 mg/Kg, perorally); assay type: functional, Canis lupus familiaris, Urine
# How it was run: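 Male beagles trained to rest on a table and to accept stomach tube and catheter. Food withdrawn 24 h before, tap water ad libitum. Bladder emptied by catheter, then 20 mL/kg tap water by stomach tube. Catheterized hourly up to 8 h with 4 mL/kg water orally each time; first 2 h urine served as control. Oral dosing after second catheterization. Pooled 1–6 h urine; Na⁺/K⁺ by flame photometry, Cl⁻ argentometrically.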
# [15] = It is the ratio, measured as saluretic activity in the dog as concentration of Cl- in urinary excretion (dose 1.56 mg/Kg, perorally) to that of (Na+)+(K+); assay type: functional, Urine; how it was run: as §3
# Rattus norvegicus [16] = species on record: Rattus norvegicus; experiment: Saluretic activity in the rat measured as concentration of Na+ in urine; assay type: functional; how it was run: as §2
# Canis familiaris [17] = experiment: Salidiuretic activity on the basis of the 1.56 mg/Kg perorally dog assay; Compound was highly active; assay type: functional, organism-based; details: Canis lupus familiaris; Urine
# Rattus norvegicus [18] = experiment: Salidiuretic activity on the basis of the 50 mg/kg perorally rat assay; Compound was highly active; assay type: functional, organism-based; set-up: dose 50 mg/kg; details: Urine
# Rattus norvegicus [19] = experiment: Salidiuretic activity on the basis of the 50 mg/kg perorally rat assay; NA means inactive; details: Urine
# Canis familiaris [20] = experiment: Salidiuretic activity on the basis of the 1.56 mg/Kg perorally dog assay; compound was found to be active; assay type: functional, organism-based; details: Canis lupus familiaris; Urine
# Canis familiaris [21] = experiment: Saluretic activity in the dog measured as concentration of K+ in urinary excretion (2 animals/dose) at (dose 1.56 mg/Kg, perorally); assay type: functional, Canis lupus familiaris, Urine; how it was run: as §1
# Canis familiaris [22] = experiment: Saluretic activity in the dog measured as concentration of Cl - in urinary excretion (2 animals/dose) at (dose 1.56 mg/Kg, perorally); assay type: functional, Canis lupus familiaris, Urine; how it was run: as §1
SMILES,Saluretic activity (Rattus norvegicus [7]) [m equiv 5hr-1 kg-1],Diuretic activity (Rattus norvegicus [8]) [mL/kg],Diuretic activity (Canis familiaris [9]) [ml kg-1 6hr-1],Saluretic activity (Rattus norvegicus [11]) [m equiv 5hr-1 kg-1],Ratio [13],Saluretic activity (Canis familiaris [14]) [m equiv 6hr-1 kg-1],Ratio [15],Saluretic activity (Rattus norvegicus [16]) [m equiv 5hr-1 kg-1],also measured
NCc1ccco1.NS(=O)(=O)c1cc(S(=O)(=O)O)c(NCc2ccco2)cc1Cl,,,,,,,,,Saldiuretic activity (Canis familiaris [1]): Active; Saldiuretic activity (Rattus norvegicus [2]): Active
NS(=O)(=O)c1cc(S(=O)(=O)O)c(NCc2ccco2)cc1Oc1ccccc1,,,,,,,,,Saldiuretic activity (Canis familiaris [3]): Active; Saldiuretic activity (Rattus norvegicus [4]): Active
NCc1ccccc1.NS(=O)(=O)c1cc(S(=O)(=O)O)c(NCc2ccccc2)cc1Cl,1.4,1.4,40.4,1.2,4.7,1.65,1.05,1.4,Saldiuretic activity (Canis familiaris [5]): 2.07 m equiv 6hr-1 kg-1; Saluretic activity (Canis familiaris [6]): 0.35 m equiv 6hr-1 kg-1; Saldiuretic activity (Rattus norvegicus [10]): Weak activity; Saldiuretic activity (Canis familiaris [12]): Active
CN(c1ccccc1)c1cc(NCc2ccco2)c(S(=O)(=O)O)cc1S(N)(=O)=O,,,,,,,,,Saldiuretic activity (Canis familiaris [17]): Active; Saldiuretic activity (Rattus norvegicus [18]): Active
NS(=O)(=O)c1cc(S(=O)(=O)[O-])c(NCCc2ccco2)cc1Oc1ccccc1.[K+],0.7,1.2,35.2,0.9,4.2,0.89,1.1,0.6,Diuretic activity (Rattus norvegicus [19]): inactive; Saldiuretic activity (Canis familiaris [20]): Active; Saluretic activity (Canis familiaris [21]): 0.21 m equiv 6hr-1 kg-1; Saldiuretic activity (Canis familiaris [22]): 1.18 m equiv 6hr-1 kg-1
